The values below come from the EternaBench riboswitch data.

In this series the test system is MS2 coat protein. The series is described as follows: apparent Kd, MS2 coat protein; higher = weaker binding; RNA-MaP array; FMN 200 µM where present. In a few lines: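 Designs on Illumina sequencing-chip clusters, transcribed by stalled E. coli RNA polymerase, were exposed to SNAP-549-labelled MS2 coat protein in doubling steps from 0.7 or 1.5 nM up to 3 µM, without and then with constant ligand. The buffer held 100 mM Tris-HCl pH 7.5, 80 mM KCl, 4 mM MgCl2, BSA, DTT, yeast tRNA and Tween-20. Apparent Kd values are medians of filtered per-cluster binding-curve fits to green signal normalised to red-channel RNA signal and control-cluster median Fmax.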

[1] abbreviates: designed as: ON switch for flavin mononucleotide, no ligand.
[2] abbreviates: ligand present: flavin mononucleotide, designed as: ON switch for flavin mononucleotide.
Setting [3] is: designed as: OFF switch for flavin mononucleotide, no ligand.
Where [4] appears, read: ligand present: flavin mononucleotide, designed as: OFF switch for flavin mononucleotide.

The apparent Kd is the concentration giving half-maximal binding under the conditions of the assay. Turning to “UCUAGGGACGCAGGAUAUGGAGUGAGUGUCUAUCACAUGAGGAUCACCCAUGUUUGGGUCUCACGCUAGAAGGGCGAAUGUGGG”, the “apparent Kd” value was 357 nM under setting [1] and 63.5 nM under setting [2].

For the sequence “CGCACUGAUAGAGGAUAUGUUGUACAUGAGGAUCACCCAUGUGUUUUUGUAUCAAUAUUUGUGAAACAGAAGGCUAUUAGUGCG”, the “apparent Kd” value under setting [3] worked out at 7.58 nM and the “apparent Kd” value under setting [4] was 5.65 nM.

Turning to “AAGUAGGGAGGAUAUACAUAGAUACAGAUUCAUGUAGAACUACAUGAGGAUCACCCAUGUAGAAGGCCCUAAUA”, the “apparent Kd” value by setting is: under setting [3], 31.6 nM; under setting [4], 193 nM.

Consider “UUGGGACAUGAGGAUCACCCAUGUCAGGAUAUCCCGGCCCGCCCGUGAGGGCGGGCCGGGAGAAGGGACCUUUG”, for which the “apparent Kd” value amounted to 41 nM under setting [3] and 42.9 nM under setting [4].

For “UAUGUAUUCGUAGGAUAUCCGUCGCCACCGUGUGGAGAAGGACGAACAUGAGGAUCACCCAUGUAUCAUGGUGUAGACACUUUU”, the “apparent Kd” value is 98.4 nM under setting [3] and 154 nM under setting [4].

In the case of “GUUUCACAUGAGGAUCACCCAUGUGAGGAUAUGGUUUCGCUGGCCGUAGCCAGUGGAACCAGAAGGCGCAUGAU”, the “apparent Kd” value amounted to 36.5 nM under setting [3] and 41.3 nM under setting [4].

For the sequence “AGUUCUUGUGAAGGAUAUACGGCGGGUCGCGCAGUAGAAGGUCACAUGAGGAUCACCCAUGUCGACAUUGUGCAGUAUCGACAA”, the “apparent Kd” value under setting [3] came out at 82.9 nM and the “apparent Kd” value under setting [4] stood at 465 nM.

In the case of “UGCAUGUCAGGAUAUCGUGCAUACAACGAAAGUUCUAUGUGCGAGAAGGGACAUGAGGAUCACCCAUGUCUUCG”, the “apparent Kd” value under setting [3] was 24 nM and the “apparent Kd” value under setting [4] turned out to be 67.4 nM.

For the sequence “UGUGCGUUGAUCUUAGAUCGGAGUACAUGAGGAUCACCCAUGUAGGAUAUUCAAAGACGCAGAUAGAAGAAGGACAUAGGUUUC”, the “apparent Kd” value is, setting by setting: under setting [3], 7.85 nM; under setting [4], 11.6 nM.

Consider “UUUCAUUACCCGAAGGAUAUCGCUCUUCCGACAUGAGGAUCACCCAUGUACUAGCCCUCCCUGCUCGAGAAGGUCGCGCGUGAAC”, for which the “apparent Kd” value reads like this: under setting [1], 103 nM; under setting [2], 67.4 nM.

As for “CCUAGUUGGUAAGGAUAUCCUACACUGUUCUGACCCGUGCAAGCUACAUGAGGAUCACCCAUGUGGGAGAAGGUGCGUCGACGC”, the “apparent Kd” value came to 24 nM under setting [3] and 24.9 nM under setting [4].

Consider “AAGGAUAGAGGAUAUACAUAGAUACAGAUUCAUGUAGAACUACAUGAGGAUCACCCAUGUAGAAGGCUAUCCUA”, for which the “apparent Kd” value runs as follows: under setting [3], 32.9 nM; under setting [4], 239 nM.

Turning to “UAUUAGUUAGGAUAUACAUGAGGAUCACCCAUGUCACGGGUCCACUUGUCCUAUGCGUGUAGAAGGAGCGACCC”, the “apparent Kd” value reads like this: under setting [3], 19.5 nM; under setting [4], 20.8 nM.

With “AGAAAUUAGUGAGGAUAUGCAUAAUAUUUAGCUGCAGAAGGCACGGACCACAAGACAUGAGGAUCACCCAUGUGGUAUAUAGAU”, the “apparent Kd” value reads like this: under setting [3], 24.9 nM; under setting [4], 30.9 nM.

For the sequence “GCACUCAAGUUAGGAUAUGGAUCGGAAAACGAUCCAGAAGGAAUAUGGGAACAUGAGGAUCACCCAUGUUCCAGAAACGAGUGC”, the “apparent Kd” value by setting is: under setting [1], 62.5 nM; under setting [2], 30.4 nM.

For “AUCAGUCCGUAGAAGGGUGACAUGAGGAUCACCCAUGUGCCGUGUGCAUUUAUGCCUCCACGGCCACAGGAUAUACGGAGUCGA”, the “apparent Kd” value runs as follows: under setting [1], 89 nM; under setting [2], 22.6 nM.

Turning to “AUCAGCUCGUCAGGAUAUACGUCACUGCGUCAGCAGCGUGGUAAGAUCACAUGAGGAUCACCCAUGUAGAAGGGACGAGCUGAU”, the “apparent Kd” value was 25.7 nM under setting [3] and 336 nM under setting [4].

Regarding “GGCCCGGGAGGAUAUACAUGAGGAUCACCCAUGUGCUUGAGCUUGAUCGAGUUCGAGUGUAGAAGGCCCGGGCC”, the “apparent Kd” value runs as follows: under setting [3], 14 nM; under setting [4], 21.8 nM.

In the case of “AAAAAGCUAGGAUAUACAUGAAAAAAAAAAAAGUAAAAAAAACAUGAGGAUCACCCAUGUAGAAGGAGCAAAAA”, the “apparent Kd” value is 44 nM under setting [3] and 39.5 nM under setting [4].

Take “GGUUGGCGAGGAUAUACAUGAGGAUCACCCAUGUGGUCCUGAGAUAGAAUAGACCUUUGUAGAAGGCGCGGGUC”: the “apparent Kd” value under setting [3] amounted to 172 nM and the “apparent Kd” value under setting [4] came out at 136 nM.

As for “CAUGAUCAUGUAGGAUAUAUACUGGAAUACAGUAUAGAAGGACAUGAGGAUCACCCAUGUUAUGUGCCUCCAAGUGAGAUCAUG”, the “apparent Kd” value came to 20.1 nM under setting [3] and 28.3 nM under setting [4].

Regarding “UGUAUUAAUGGAGGAUAUCGAUAUCAAACAUGAGGAUCACCCAUGUUGAGGAUCACCCAUGUCCAUGAGAAGGCUGGCGUACGU”, the “apparent Kd” value under setting [1] was found to be 45.4 nM and the “apparent Kd” value under setting [2] stood at 40.9 nM.

For “GAUUGGCGACAAUUACAUGAGGAUCACCCAUGUUGUAGUAUGCAGGAUAUGUGGUAUAUUAUUUAACAGAAGGGCAAUAAUUUU”, the “apparent Kd” value was found to be 69.6 nM under setting [1] and 85.9 nM under setting [2].

As for “AAUAAACAUGAGGAUCACCCAUGUAAGGAUAUGCGAACAAUAAGAAGACAAUAAUAAAGCAGAAGGUACAAGAG”, the “apparent Kd” value under setting [3] was found to be 78.1 nM and the “apparent Kd” value under setting [4] is 96.2 nM.

Take “UGAAGGUAAGGAUAUACAUGAGGAUCACCCAUGUUGUCAUUUCUGUCUGGGCAGGCAUGUAGAAGGUACCUACA”: the “apparent Kd” value runs as follows: under setting [3], 26.4 nM; under setting [4], 87.3 nM.

Consider “GUACUGUAGUGAGGAUAUACGAGUACGAUAGUACGGCGAUCCAUUUAUACAUGAGGAUCACCCAUGUAGAAGGCACUUCAGUAC”, for which the “apparent Kd” value was 6.09 nM under setting [3] and 61.6 nM under setting [4].

With “UAUGAUUGAGGAUAUUGUACUGCUGACAUGAGGAUCACCCAUGUAUGCUAACUCGGCCGUCGAGAAGGCAAUUAUG”, the “apparent Kd” value reads like this: under setting [3], 141 nM; under setting [4], 51 nM.

As to “CGCAUGCGUAGUAUUAGUUGUUGACAGGAUAUGACAUGAGGAUCACCCAUGUGUAUUAAGAAGUGUCAGAAGGGUCUCGUUGCG”, the “apparent Kd” value under setting [3] is 6.53 nM and the “apparent Kd” value under setting [4] worked out at 9.73 nM.

With “UGAACUAUGUAGAAGGCCCACAUUAAUAUGUAGGGAGGAUAUACAUGAGGAUCACCCAUGUGAAGAGCAAGAGGGUUUAACAGA”, the “apparent Kd” value by setting is: under setting [3], 112 nM; under setting [4], 143 nM.

Regarding “UUCAGCUCGUGAGGAUAUACAUGUGCUGGAAACAGCACUAUUGAGUUCACAUGAGGAUCACCCAUGUAGAAGGCACGAGCUGAG”, the “apparent Kd” value reads like this: under setting [3], 15.2 nM; under setting [4], 27.9 nM.

On to “GCAGGUUAAGUCAGGAUAUACCUAUGGAUACAUAGGUAGAAGGGACAUGAGGAUCACCCAUGUUCCUCACCUGC”, for which the “apparent Kd” value reads like this: under setting [3], 15.6 nM; under setting [4], 34.3 nM.

With “AUCAGCUCGUCAGGAUAUACGUCACUGCGUCAGCAGUGUGGUAAGAUCACAUGAGGAUCACCCAUGUAGAAGGGACGAGCUGAG”, the “apparent Kd” value reads like this: under setting [3], 14.1 nM; under setting [4], 284 nM.

For “GAGAGGUCAGGAUAUACGGAGAGAGGGAGUUGGUGAGGGUAACAUGAGGAUCACCCAUGUAGAAGGGACUAAGG”, the “apparent Kd” value came out at 27.6 nM under setting [3] and 30.1 nM under setting [4].

Consider “AAUUAUUUAUGAGGAUAUUGUGGUGAAACACCACAAGAAGGCAUGAUACACAUGAGGAUCACCCAUGUGAGCCUGAUGCAUAUA”, for which the “apparent Kd” value runs as follows: under setting [3], 17.2 nM; under setting [4], 28.4 nM.

Consider “UGAUCGAGAGAUCUUAGAUUCUGGUAGGAUAUACAUUAUGUAUGAUAUACAUGAGGAUCACCCAUGUAGAAGGACUAGAGUCUA”, for which the “apparent Kd” value is, setting by setting: under setting [3], 6.2 nM; under setting [4], 9.39 nM.

Take “GGAGAGUCAGGAUAUACAUGAGGAUCACCCAUGUUGGAAAGUGGAGGGACGGGAGUCCGUAGAAGGGACGAGAG”: the “apparent Kd” value is, setting by setting: under setting [3], 34.4 nM; under setting [4], 27.7 nM.

As for “AAUAUGAGCUGGUUUAAAACCUAAACAUGAGGAUCACCCAUGUAGGAUAUCAGCACGAUAAGUGCUGAGAAGGACAUCCAGCUC”, the “apparent Kd” value worked out at 15 nM under setting [3] and 14.7 nM under setting [4].

As to “UCACGAGACUAAGGAUAUGGAGUGUCAACAUAAAACAUGAGGAUCACCCAUGUAAAGAGUACGAUUCAGAAGGUAGAGACGUGA”, the “apparent Kd” value is, setting by setting: under setting [1], 43 nM; under setting [2], 25.1 nM.

With “UUAACAUGAGGAUCACCCAUGUCGUGCAAGAUGAGUUCUGGUGAGGAUAUACAUGGUAAAGAACUGUAGAAGGCACUGGGUACA”, the “apparent Kd” value stood at 290 nM under setting [1] and 139 nM under setting [2].

With “CGCUCAAUUACUUUGAAUAGAAUCAGAAGGCGUUACAUGAGGAUCACCCAUGUUAUGAUGUGUAACGAGGAUAUGAAUUGAGCG”, the “apparent Kd” value runs as follows: under setting [3], 38.2 nM; under setting [4], 208 nM.

Consider “UUUUUAUUUGUAGGAUAUGGAGACAUGAGGAUCACCCAUGUAUGAUAAGCUAAAUUAUGAUGUGGCCAGAAGGAUAUUAUUUUU”, for which the “apparent Kd” value runs as follows: under setting [1], 51.1 nM; under setting [2], 72.6 nM.

With “AAGCGAAAGCUAAAAUAUCUAUCAGAGGAUAUUUAUGAUACAUGAGGAUCACCCAUGUAGCGCUGGGAGAAGGCUGAUAGAUAA”, the “apparent Kd” value worked out at 6.44 nM under setting [1] and 4.98 nM under setting [2].

In the case of “AAGAAGUCAGGAUAUGCAUGGCGGGACUUGCGUCGUGGCGUGCAGAAGGGACAUGAGGAUCACCCAUGUGGAGC”, the “apparent Kd” value is, setting by setting: under setting [3], 107 nM; under setting [4], 161 nM.

In the case of “GGAUGACAAAGUCAUCCAUAACGAACAUGAGGAUCACCCAUGUAGGAUAUGCUAGUCAAAGACUAGCAGAAGGACAUGUGUCUU”, the “apparent Kd” value reads like this: under setting [3], 36.4 nM; under setting [4], 146 nM.

On to “AAGUAACAUGAGGAUCACCCAUGUGAGGUGAGCGUAGGAUAUCGAGGAGGAAGGGUGGAGCGAGAAGGACGAGAGG”, for which the “apparent Kd” value turned out to be 362 nM under setting [1] and 360 nM under setting [2].

As to “GGUACCAUCACAGGAUAUGCUUUUCUUUGGGAAGCAGAAGGGUGUAACAUGAGGAUCACCCAUGUGGUGCCAGGGCGUGAGCCC”, the “apparent Kd” value turned out to be 182 nM under setting [1] and 14.7 nM under setting [2].

With “GCGCUAAAACAGAAGGCCAAAUACAUGAGGAUCACCCAUGUCGAAUCAUGGAGGAUAUGUUAUUAAUUACACGCAGAUGAGCGC”, the “apparent Kd” value under setting [1] was 90.8 nM and the “apparent Kd” value under setting [2] came to 9.9 nM.

Turning to “UGUCGGAGCAGAGGAUAUUACAUGAGGAUCACCCAUGUAUGAACCAAUAGCUGGAUACAGCAAUGUAAGAAGGCUGCUCCGACA”, the “apparent Kd” value runs as follows: under setting [3], 9.16 nM; under setting [4], 89.2 nM.
